According to ChEMBL document CHEMBL1155161, “Effects of the translocation status of human immunodeficiency virus type 1 reverse transcriptase on the efficiency of excision of tenofovir” (Antimicrob Agents Chemother, 2007):

How the values were obtained:
[1] = system: Human immunodeficiency virus 1; test: Ratio of Ki for HIV1 reverse transcriptase M41L/D67N/L210W/T215Y mutant to Ki for wild-type reverse transcriptase
Method in brief: (§1)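 Steady-state kinetics for WT or 4Y p66/p51 RT on activated calf thymus DNA, with template in excess. Rates come from linear regression of [3H]dNTP incorporation over a time course, with increasing NRTI. Km and Ki are fitted with a competitive inhibition equation (Marquardt-Levenberg); two-tailed t-tests.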

[2] = system: Human immunodeficiency virus type 1 reverse transcriptase (Human immunodeficiency virus 1), Q72547 [M41L,D67N,L210W,T215Y]; test: Ratio of Ki to Km for HIV1 reverse transcriptase M41L/D67N/L210W/T215Y mutant by steady state nucleotide incorporation assay; method in brief: as §1
[3] = system: Human immunodeficiency virus 1; test: Ratio of Ki/Km for HIV1 reverse transcriptase M41L/D67N/L210W/T215Y mutant to Ki/Km for wild-type reverse transcriptase; method in brief: as §1
[4] = target: Human immunodeficiency virus type 1 reverse transcriptase (Human immunodeficiency virus 1, UniProt Q72547, D67N/L210W/M41L/T215Y); test: Inhibition of HIV1 reverse transcriptase M41L/D67N/L210W/T215Y mutant by steady state nucleotide incorporation assay; method in brief: as §1
[5] = target: T1, Human immunodeficiency virus type 1 reverse transcriptase (Human immunodeficiency virus 1, UniProt Q72547); test: Inhibition of HIV1 reverse transcriptase by steady state nucleotide incorporation assay
Method in brief: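 Steady-state assay with activated calf thymus DNA as template in excess; rates from linear regression of [3H]dNTP incorporation over time; Km and Ki fitted to competitive inhibition equation (constant Vmax) over increasing NRTI concentrations; two-tailed t tests.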

[6] = target: Human immunodeficiency virus type 1 reverse transcriptase (Human immunodeficiency virus 1) (UniProt Q72547); test: Ratio of Ki to Km for HIV1 reverse transcriptase by steady state nucleotide incorporation assay; method in brief: as §1
[7] = system: Human immunodeficiency virus type 1 reverse transcriptase (Human immunodeficiency virus 1), Q72547 [M41L,D67N,L210W,T215Y]; test: Inhibition of HIV1 reverse transcriptase M41L/D67N/L210W/T215Y mutant assessed as dCTP level required to form 80% of binary enzyme complex formation with drug-terminated primer in posttranslocation state by site-specific foot printing assay
Method in brief: (§2)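 Site-specific footprinting uses a radiolabelled template with WT or 4Y p66/p51 RT in pH 7 cacodylate buffer with 6 mM MgCl2. The primer is chain-terminated with 10 μM analogue (20 min, 37°C), then the next nucleotide dCTP is added at varying levels for 10 min at 37°C. Complexes are treated with KOONO and resolved on urea gels. The value is the dCTP level giving 50% or 80% posttranslocated complex; ≥3 experiments.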

[8] = target: T1, Human immunodeficiency virus type 1 reverse transcriptase; test: Binding affinity to ternary complex of HIV1 reverse transcriptase with primer/template in presence of dCTP substrate
[9] = target: Human immunodeficiency virus type 1 reverse transcriptase (Human immunodeficiency virus 1) (UniProt Q72547); test: Inhibition of HIV1 reverse transcriptase assessed as dCTP level required to form 80% of binary enzyme complex formation with drug-terminated primer in posttranslocation state by site-specific foot printing assay; method in brief: as §2
[10] = system: Human immunodeficiency virus type 1 reverse transcriptase (Human immunodeficiency virus 1), Q72547 [M41L,D67N,L210W,T215Y]; test: Ratio of Kcat to Km for HIV1 reverse transcriptase M41L/D67N/L210W/T215Y mutant assessed as nucleotide excision activity in presence of 10 uM dCTP
Method in brief: (§3)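 Purified heterodimeric p66/p51 HIV-1 RT (WT or M41L/D67N/L210W/T215Y). ATP plus a dNTP mix containing the next nucleotide dCTP (0.5 or 10 μM) is then added at 37°C. Excised/rescued product is followed over time on denaturing urea gels. ATP Km and Vmax give kcat/Km; means of ≥3 experiments. Ratios are 4Y/WT or 0.5/10 μM dCTP.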

[11] = target: Human immunodeficiency virus type 1 reverse transcriptase (Human immunodeficiency virus 1) (UniProt Q72547); test: Ratio of Kcat to Km for HIV1 reverse transcriptase assessed as nucleotide excision activity in presence of 10 uM dCTP; method in brief: as §3
[12] = system: Human immunodeficiency virus type 1 reverse transcriptase (Human immunodeficiency virus 1), Q72547 [M41L,D67N,L210W,T215Y]; test: Ratio of Kcat/Km for HIV1 reverse transcriptase M41L/D67N/L210W/T215Y mutant in presence of 0.5 uM dCTP to Kcat/Km for reverse transcriptase M41L/D67N/L210W/T215Y mutant in presence of 10 uM dCTP by nucleotide excision activity assay; method in brief: as §3
[13] = target: Human immunodeficiency virus type 1 reverse transcriptase (Human immunodeficiency virus 1) (UniProt Q72547); test: Ratio of Kcat to Km for HIV1 reverse transcriptase assessed as nucleotide excision activity in presence of 0.5 uM dCTP; method in brief: as §3
[14] = system: Human immunodeficiency virus 1; test: Ratio of Kcat/Km for HIV1 reverse transcriptase M41L/D67N/L210W/T215Y mutant to Kcat/Km for wild-type reverse transcriptase assessed as nucleotide excision activity in presence of 10 uM dCTP; method in brief: as §3
[15] = system: Human immunodeficiency virus type 1 reverse transcriptase (Human immunodeficiency virus 1), Q72547 [M41L,D67N,L210W,T215Y]; test: Inhibition of HIV1 reverse transcriptase M41L/D67N/L210W/T215Y mutant assessed as dCTP level required to form 50% of binary enzyme complex formation with drug-terminated primer in posttranslocation state by site-specific foot printing assay; method in brief: as §2
[16] = system: Human immunodeficiency virus type 1 reverse transcriptase (Human immunodeficiency virus 1), Q72547 [M41L,D67N,L210W,T215Y]; test: Ratio of Kcat to Km for HIV1 reverse transcriptase M41L/D67N/L210W/T215Y mutant assessed as nucleotide excision activity in presence of 0.5 uM dCTP; method in brief: as §3
[17] = target: Human immunodeficiency virus type 1 reverse transcriptase (Human immunodeficiency virus 1) (UniProt Q72547); test: Inhibition of HIV1 reverse transcriptase assessed as dCTP level required to form 50% of binary enzyme complex formation with drug-terminated primer in posttranslocation state by site-specific foot printing assay; method in brief: as §2
[18] = target: Human immunodeficiency virus type 1 reverse transcriptase (Human immunodeficiency virus 1) (UniProt Q72547); test: Ratio of Kcat/Km for HIV1 reverse transcriptase in presence of 0.5 uM dCTP to Kcat/Km for reverse transcriptase in presence of 10 uM dCTP by nucleotide excision activity assay; method in brief: as §3
[19] = system: Human immunodeficiency virus 1; test: Ratio of Kcat/Km for HIV1 reverse transcriptase M41L/D67N/L210W/T215Y mutant to Kcat/Km for wild-type reverse transcriptase assessed as nucleotide excision activity in presence of 0.5 uM dCTP; method in brief: as §3
[20] = system: [N-]=[N+]=N[C@H]1C[C@H](n2cnc3c(N)ncnc32)O[C@@H]1COP(=O)(O)O; test: (§4) Activity of HIV1 reverse transcriptase M41L/D67N/L210W/T215Y mutant assessed as nucleotide excision activity in presence of 10 uM dCTP; details: Human immunodeficiency virus 1; method in brief: as §3
[21] = system: C[C@H](Cn1cnc2c(N)ncnc21)OCP(=O)(O)O; test: as §4; details: Human immunodeficiency virus 1; method in brief: as §3
[22] = system: Cc1cn([C@H]2C[C@H](N=[N+]=[N-])[C@@H](COP(=O)(O)O)O2)c(=O)[nH]c1=O; test: as §4; details: Human immunodeficiency virus 1; method in brief: as §3
[23] = system: [N-]=[N+]=N[C@H]1C[C@H](n2cnc3c(N)ncnc32)O[C@@H]1COP(=O)(O)O; test: (§5) Activity of HIV1 reverse transcriptase M41L/D67N/L210W/T215Y mutant assessed as nucleotide excision activity in presence of 0.5 uM dCTP; details: Human immunodeficiency virus 1; method in brief: as §3
[24] = system: C[C@H](Cn1cnc2c(N)ncnc21)OCP(=O)(O)O; test: as §5; details: Human immunodeficiency virus 1; method in brief: as §3
[25] = system: Cc1cn([C@H]2C[C@H](N=[N+]=[N-])[C@@H](COP(=O)(O)O)O2)c(=O)[nH]c1=O; test: as §5; details: Human immunodeficiency virus 1; method in brief: as §3

| Compound | Ratio Ki [1] | Ratio [2] | Ratio [3] | Ki [4] [nM] | Ki [5] [nM] | Ratio [6] | Activity [7] [µM] | Kd [8] [nM] | Activity [9] [µM] | Ratio [10] | Ratio [11] | Ratio [12] | Ratio [13] | Ratio [14] | Activity [15] [µM] | Ratio [16] | Activity [17] [µM] | Ratio [18] | Ratio [19] | other results |
| --- | --- | --- | --- | --- | --- | --- | --- | --- | --- | --- | --- | --- | --- | --- | --- | --- | --- | --- | --- | --- |
| C[C@H](Cn1cnc2c(N)ncnc21)OCP(=O)(O)OP(=O)(O)O | 0.5 | 0.19 | 0.4 | 110 | 210 | 0.47 | – | – | – | – | – | – | – | – | – | – | – | – | – | – |
| [N-]=[N+]=N[C@H]1C[C@H](n2cnc3c(N)ncnc32)O[C@@H]1COP(=O)(O)OP(=O)(O)OP(=O)(O)OP(=O)(O)O | 0.65 | 0.26 | 0.5 | 150 | 230 | 0.51 | – | – | – | – | – | – | – | – | – | – | – | – | – | – |
| Nc1ncnc2c1ncn2[C@H]1CC[C@@H](COP(=O)(O)O)O1 | – | – | – | – | – | – | 0.3 | 100 | 0.2 | – | – | – | – | – | – | – | – | – | – | – |
| Cc1cn([C@H]2C[C@H](N=[N+]=[N-])[C@@H](COP(=O)(O)OP(=O)(O)OP(=O)(O)O)O2)c(=O)[nH]c1=O | 1.2 | 0.09 | 1 | – | – | 0.09 | – | – | – | – | – | – | – | – | – | – | – | – | – | – |
| [N-]=[N+]=N[C@H]1C[C@H](n2cnc3c(N)ncnc32)O[C@@H]1COP(=O)(O)O | – | – | – | – | – | – | > 100 | – | 100 | 1.2 | 0.37 | 1.3 | 0.49 | 3.2 | 27 | 1.6 | 10 | 1.3 | 3.3 | – |
| Cc1cn([C@H]2C[C@H](N=[N+]=[N-])[C@@H](COP(=O)(O)O)O2)c(=O)[nH]c1=O [AZIDOTHYMIDINE MONOPHOSPHATE] | – | – | – | – | – | – | 50 | 24900 | 31 | 1.08 | 0.16 | 1.2 | 0.19 | 6.8 | 8 | 1.3 | 8 | 1.2 | 6.8 | – |
| Nc1ncnc2c1ncn2[C@H]1CC[C@@H](COP(=O)(O)OP(=O)(O)OP(=O)(O)O)O1 [DDA-TRIPHOSPHATE] | 0.6 | 0.09 | 0.5 | 50 | 90 | 0.2 | – | – | – | – | – | – | – | – | – | – | – | – | – | – |
| C[C@H](Cn1cnc2c(N)ncnc21)OCP(=O)(O)O [TENOFOVIR ANHYDROUS] | – | – | 0.4 | – | – | – | 2 | 3200 | 3 | 2.9 | 0.15 | 5.7 | 1.1 | 19.3 | 0.3 | 16.4 | 0.1 | 7.3 | 14.9 | – |
| Cc1cn([C@H]2C[C@H](N=[N+]=[N-])[C@@H](CO[P@](=O)(O)O[P@](=O)(O)OP(=O)(O)O)O2)c(=O)[nH]c1=O [ZIDOVUDINE TRIPHOSPHATE] | – | – | – | 47 | 41 | – | – | – | – | – | – | – | – | – | – | – | – | – | – | – |
| Human immunodeficiency virus type 1 reverse transcriptase (Human immunodeficiency virus 1) (from UniProt Q72547) M41L,D67N,L210W,T215Y | – | – | – | – | – | – | – | – | – | – | – | – | – | – | – | – | – | – | – | Km [20]: 2000 µM; kcat [20]: 2.4 ×10⁻³ /min; Km [21]: 960 µM; kcat [21]: 2.8 ×10⁻³ /min; Km [22]: 1200 µM; kcat [22]: 1.3 ×10⁻³ /min; Km [23]: 2000 µM; kcat [23]: 3.2 ×10⁻³ /min; Km [24]: 590 µM; kcat [24]: 9.7 ×10⁻³ /min; Km [25]: 1400 µM; kcat [25]: 1.8 ×10⁻³ /min |
